This note sets out measurements from ChEMBL document CHEMBL4145576, “Isolation, Synthesis, and Antisepsis Effects of a C-Methylcoumarinochromone Isolated from Abronia nana Cell Culture” (J Nat Prod, 2018).

The target of series [1] is T1, High mobility group protein B1 (Homo sapiens) (UniProt P09429).
T1 sequence (whole entry): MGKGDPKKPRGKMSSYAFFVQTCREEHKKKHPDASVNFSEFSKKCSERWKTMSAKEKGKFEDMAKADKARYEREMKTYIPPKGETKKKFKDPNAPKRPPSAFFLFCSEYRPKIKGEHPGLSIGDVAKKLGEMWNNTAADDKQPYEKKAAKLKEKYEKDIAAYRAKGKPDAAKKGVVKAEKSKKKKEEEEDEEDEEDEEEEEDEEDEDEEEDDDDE
Nature of the series: Inhibition of HMGB1-mediated E-selectin expression level in HUVEC at 0.1 to 1 uM after 6 hrs by ELISA. The class given is cell-based. The essentials:
(§1)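 Confluent HUVECs treated with HMGB1 (1 μg/mL, 16 h), then compound (0–1 μM) for 6 h. Cells fixed in 1% paraformaldehyde and probed with anti-VCAM-1, ICAM-1 or E-selectin (1:50, 1 h, 37 °C). Peroxidase anti-mouse IgG (1:2000) added, developed with o-phenylenediamine, read at 490 nm.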
In general terms: ELISA stands for enzyme-linked immunosorbent assay.

The target in series [2] is T1, High mobility group protein B1 (Homo sapiens). Nature of the series: Inhibition of HMGB1-mediated disruption of barrier integrity in HUVEC by measuring flux of albumin-bound evans blue after 6 hrs by spectrophotometric method. The class given is cell-based. In short, it runs like this:
(§2)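 HUVECs (5 × 10^4 cells/well) grown 3 days on 3 μm Transwells to confluence. Monolayers exposed to LPS (100 ng/mL, 4 h) or HMGB1 (1 μg/mL, 16 h), or left unstimulated, then treated with compound for 6 h. Flux of albumin-bound Evans blue measured spectrophotometrically.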

Series [3] deals with Mus musculus. Nature of the series: Antisepsis activity in C57BL/6 mouse assessed as inhibition of CLP-induced TNFalpha level in blood at 28 to 56 ug/kg, iv at 12 and 50 hrs post CLP surgery by ELISA. The class given is functional, organism-based. In short, it runs like this:
(§3)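 Male C57BL/6 mice underwent CLP and received compound iv (28 or 56 μg/kg) at 12 and 50 h after CLP. Animals bled out. AST, ALT, BUN, creatinine and LDH measured in plasma/serum with biochemical kits. IL-1β, IL-6, IL-10, MCP-1 and TNF-α measured by ELISA. Means ± SD of five independent experiments.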

Series [4] relates to Mus musculus. Nature of the series: Antisepsis activity in C57BL/6 mouse assessed as inhibition of CLP-induced IL-10 level in blood at 28 to 56 ug/kg, iv at 12 and 50 hrs post CLP surgery by ELISA. The class given is functional, organism-based. In short, it runs like this: as §3
The test system of series [5] is Lipopolysaccharide (LPS). Nature of the series: Inhibition of bacterial LPS-mediated disruption of barrier integrity in HUVEC by measuring flux of albumin-bound evans blue after 6 hrs by spectrophotometric method. The class given is cell-based. Conditions: Bacteria. In short, it runs like this: as §2
The target of series [6] is T1, High mobility group protein B1 (Homo sapiens). Nature of the series: Inhibition of HMGB1-induced TLR2 expression level in HUVEC at 0.1 to 1 uM after 6 hrs by ELISA. The class given is cell-based. The essentials:
(§4)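 Confluent HUVECs activated with HMGB1 (1 μg/mL, 16 h), then incubated with compound for 6 h. Surface TLR2, TLR4 and RAGE determined by cell-based ELISA with specific antibodies.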

The target is the same in series [7]. Nature of the series: Inhibition of HMGB1-mediated ICAM-1 expression level in HUVEC at 0.1 to 1 uM after 6 hrs by ELISA. The class given is cell-based. In short, it runs like this: as §1
For series [8] the target is unchanged. Nature of the series: Inhibition of HMGB1-mediated VCAM-1 expression level in HUVEC at 0.1 to 1 uM after 6 hrs by ELISA. The class given is cell-based. The essentials: as §1
Series [9] relates to Mus musculus. Nature of the series: Antisepsis activity in C57BL/6 mouse assessed as inhibition of CLP-induced blood urea nitrogen level in plasma at 28 to 56 ug/kg, iv at 12 and 50 hrs post CLP surgery. The class given is functional, organism-based. In short, it runs like this:
as §3

The test system of series [10] is Mus musculus. Nature of the series: Antisepsis activity in C57BL/6 mouse assessed as inhibition of CLP-induced HMGB1 release in serum at 28 to 56 ug/kg, iv administered 12 hrs post CLP challenge by ELISA. The class given is functional, organism-based. In short, it runs like this: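 Male C57BL/6 mice underwent CLP and received compound iv (28 or 56 μg/kg) 12 h later; n = 5. Mice killed 24 h after CLP. Serum HMGB1 measured by ELISA.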

The target in series [11] is T1, High mobility group protein B1 (Homo sapiens). Nature of the series: Inhibition of LPS-induced HMGB1 release in HUVEC at > 0.2 uM pretreated with bacterial LPS for 16 hrs followed by compound treatment measured after 6 hrs by ELISA. The class given is cell-based.
The subject of series [12] is Mus musculus. Nature of the series: Antisepsis activity in C57BL/6 mouse assessed as inhibition of CLP-induced MCP1 level in blood at 28 to 56 ug/kg, iv at 12 and 50 hrs post CLP surgery by ELISA. The class given is functional, organism-based. The essentials: as §3
The test system of series [13] is HUVEC. Nature of the series: Effect on HMGB1 release in HUVEC at > 0.2 uM after 6 hrs by ELISA. The class given is ADME, cell-based. Conditions: human.
Series [14] relates to Mus musculus. Nature of the series: Antisepsis activity in C57BL/6 mouse assessed as inhibition of CLP-induced mortality at 56 ug/kg, iv administered twice daily at 12 and 50 hrs post CLP measured every 6 hrs post CLP for 150 hrs (reference value: 40%). The class given is functional. Conditions: C57BL/6, iv.
Series [15] has as its system Mus musculus. Nature of the series: Antisepsis activity in C57BL/6 mouse assessed as inhibition of CLP-induced AST level in plasma at 28 to 56 ug/kg, iv at 12 and 50 hrs post CLP surgery. The class given is functional, organism-based. In short, it runs like this: as §3
The test system of series [16] is Mus musculus. Nature of the series: Antisepsis activity in C57BL/6 mouse CLP surgery model assessed as reduction in bacterial burden in peritoneal lavage fluid at 28 to 56 ug/kg, iv measured after 24 hrs. The class given is functional, organism-based. In short, it runs like this:
(§5)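 Male C57BL/6 mice (27 g) underwent CLP: cecum ligated 5 mm from tip and punctured once with a 22-gauge needle. Peritoneal lavage fluid and blood collected 24 h after CLP and centrifuged. Diluted samples plated on 5% sheep blood agar at 37 °C for 24 h, then CFUs counted; n = 10.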

The subject of series [17] is Mus musculus. Nature of the series: Antisepsis activity in C57BL/6 mouse assessed as inhibition of CLP-induced IL-6 level in blood at 28 to 56 ug/kg, iv at 12 and 50 hrs post CLP surgery by ELISA. The class given is functional, organism-based. The essentials:
as §3

Series [18] has as its target T1, High mobility group protein B1 (Homo sapiens). Nature of the series: Inhibition of HMGB1-mediated human neutrophil migration in HUVEC after 6 hrs by crystal violet staining based microscopy. The class given is cell-based. The essentials: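 HUVECs (6 × 10^4 cells/well) grown 3 days on 8 μm Transwells, then treated with HMGB1 (1 μg/mL, 16 h) and compound for 6 h before cells added to the upper chamber. Migrated cells fixed in 8% glutaraldehyde and stained with 0.25% crystal violet. Nine 200× fields per well counted; run in duplicate; migration index.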

Series [19] deals with HUVEC. Nature of the series: Cytotoxicity against HUVEC assessed as reduction in cell viability up to 5 uM after 48 hrs by MTT assay. The class given is cell-based. Conditions: human. In short, it runs like this:
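HUVECs (passage 3–5; 5 × 10^3 cells/well) seeded for 24 h, then exposed to compound for 48 h. MTT (1 mg/mL) added for 4 h. Formazan dissolved in DMSO and read at 540 nm.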

The subject of series [20] is Mus musculus. Nature of the series: Antisepsis activity in C57BL/6 mouse assessed as inhibition of CLP-induced IL-1beta level in blood at 28 to 56 ug/kg, iv at 12 and 50 hrs post CLP surgery by ELISA. The class given is functional, organism-based. The essentials: as §3
Series [21] has as its system Mus musculus. Nature of the series: Antisepsis activity in C57BL/6 mouse assessed as inhibition of CLP-induced ALT level in plasma at 28 to 56 ug/kg, iv at 12 and 50 hrs post CLP surgery. The class given is functional, organism-based. In short, it runs like this: as §3
Series [22] concerns Mus musculus. Nature of the series: Antisepsis activity in C57BL/6 mouse assessed as inhibition of CLP-induced lactate dehydrogenase level in plasma at 28 to 56 ug/kg, iv at 12 and 50 hrs post CLP surgery. The class given is functional, organism-based. The essentials: as §3
Series [23] concerns Mus musculus. Nature of the series: Antisepsis activity in C57BL/6 mouse assessed as inhibition of CLP-induced death at 56 ug/kg, iv measured 12 hrs post CLP. The class given is functional, organism-based.
The target of series [24] is T1, High mobility group protein B1 (Homo sapiens). Nature of the series: Inhibition of HMGB1-mediated p38 MAPK phosphorylation in HUVEC at 0.1 to 1 uM after 6 hrs by ELISA. The class given is cell-based. In short, it runs like this: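 HUVECs activated with HMGB1 (1 μg/mL, 16 h), then treated with compound for 6 h. Phospho-p38 MAPK measured by ELISA kit.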
Series [25] has as its system Mus musculus. Nature of the series: Antisepsis activity in C57BL/6 mouse CLP surgery model assessed as reduction in bacterial burden in blood at 28 to 56 ug/kg, iv measured after 24 hrs. The class given is functional, organism-based. The essentials: as §5
In series [26] the test system is Mus musculus. Nature of the series: Antisepsis activity in C57BL/6 mouse assessed as inhibition of CLP-induced creatinine level in plasma at 28 to 56 ug/kg, iv at 12 and 50 hrs post CLP surgery. The class given is functional, organism-based. In short, it runs like this:
as §3

The target in series [27] is T1, High mobility group protein B1 (Homo sapiens). Nature of the series: Inhibition of HMGB1-induced TLR4 expression level in HUVEC at 0.1 to 1 uM after 6 hrs by ELISA. The class given is cell-based. The essentials:
as §4

In series [28] the test system is Mus musculus. Nature of the series: Antisepsis activity in C57BL/6 mouse CLP surgery model assessed as inhibition of HMGB1-induced leukocyte migration into peritoneal cavity at 28 to 56 ug/kg, iv. The class given is functional, organism-based. The essentials:
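Mice given HMGB1 (2 μg/mouse) iv for 16 h, then compound (28 or 56 μg/kg) for 6 h. Peritoneal cavity washed with 5 mL saline after 6 h. Fluid diluted in Türk's solution (0.01% crystal violet, 3% acetic acid). Leukocytes counted by light microscopy.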

Series [29] has as its target T1, High mobility group protein B1 (Homo sapiens). Nature of the series: Inhibition of HMGB1-induced RAGE expression level in HUVEC at 0.1 to 1 uM after 6 hrs by ELISA. The class given is cell-based. The essentials: as §4
Series [30] deals with Mus musculus. Nature of the series: Antisepsis activity in C57BL/6 mouse assessed as inhibition of HMGB1-induced vascular hyperpermeability by measuring amount of evans blue in the peritoneal washings at 28 to 56 ug/kg, iv pretreated with HMGB1 for 16 hrs followed by compound treatment measured after 6 hrs […]. The class given is functional, organism-based. The essentials:
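Mice given iv HMGB1 (2 μg/mouse) for 16 h, then compound (28 or 56 μg/kg) for 6 h. 1% Evans blue in saline injected iv; mice killed 30 min later. Peritoneal washings (5 mL saline) centrifuged at 200g for 10 min and read at 650 nm. Dye leak read from a standard curve as μg/mouse; n = 5.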

Series [31] deals with T1, High mobility group protein B1 (Homo sapiens). Nature of the series: Inhibition of HMGB1-mediated human neutrophil adhesion in HUVEC after 6 hrs by ELISA. The class given is cell-based. In short, it runs like this:
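HUVEC monolayers treated with HMGB1 (1 μg/mL, 16 h), then compound (0–1 μM) for 6 h. Human neutrophils (1.5 × 10^6 cells/mL) labelled with Vybrant DiD dye and added to the washed monolayers. Adhesion measured by fluorescence.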

In series [32] the test system is HUVEC. Nature of the series: Effect on barrier integrity in HUVEC at 1 uM after 6 hrs by spectrophotometric method. The class given is ADME, cell-based. The conditions noted are these: human. The essentials: as §2
The target in series [33] is Beta-secretase 1 (Homo sapiens, UniProt P56817). Nature of the series: Inhibition of recombinant human BACE1 using RhEVNLDAEFK-Quencher as substrate after 60 mins by fluorescence assay.
Sequence of Beta-secretase 1 (P56817 whole entry): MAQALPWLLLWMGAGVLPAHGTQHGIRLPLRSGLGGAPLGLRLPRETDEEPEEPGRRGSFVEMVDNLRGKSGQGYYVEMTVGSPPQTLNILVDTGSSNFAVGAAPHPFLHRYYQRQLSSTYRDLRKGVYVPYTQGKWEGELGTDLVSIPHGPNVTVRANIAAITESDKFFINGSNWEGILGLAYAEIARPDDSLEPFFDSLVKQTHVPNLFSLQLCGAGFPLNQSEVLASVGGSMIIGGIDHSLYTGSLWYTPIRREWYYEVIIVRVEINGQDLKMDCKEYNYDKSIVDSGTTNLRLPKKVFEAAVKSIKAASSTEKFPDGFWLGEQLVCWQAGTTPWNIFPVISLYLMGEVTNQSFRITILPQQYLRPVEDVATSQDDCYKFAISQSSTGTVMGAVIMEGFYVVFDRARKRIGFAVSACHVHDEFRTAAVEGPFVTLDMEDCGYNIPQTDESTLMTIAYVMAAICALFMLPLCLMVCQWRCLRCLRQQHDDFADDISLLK

Active and inactive are the calls of the source. The calls are words filed in the database; no cut-off is given here.

As for `Cc1c(O)cc2oc3oc4ccccc4c3c(=O)c2c1O`, the inhibition entry in series [1], in [3], in series [4], in series [6], in series [7] and in [8] was “Active” throughout. Besides, the inhibition entry in series [9], in series [10], in series [11], in series [12], in [15] and in series [17] was “Active” each time. The inhibition result in series [20], in [21], in [22], in [24], in series [26] and in series [27] was “Active” throughout. Besides, the inhibition result in series [28], in [29] and in series [30] was “Active” each time. The inhibition result in series [2], in series [5], in series [18] and in series [31] was “Dose-dependent effect” each time. Besides, the Activity result in [13], in series [19] and in series [32] was “Non-Toxic” throughout. In series [14], the mortality – broadly, the percentage killed – at 0.056 mg/kg is 60%. For the same compound, the result in series [16] and in series [25] was Active. For the same compound, the inhibition result in series [23] is “inactive”.

For the compound `Cc1c(O)cc2oc3c(c(=O)c2c1O)-c1ccc(O)cc1OC3O` (stereo not drawn) [BOERAVINONE E], the IC50 (as a rule, the midpoint of a concentration-inhibition curve) in [33] came to 5.6 µM.
